Data set [1] in a line: Inhibition of cJNK phosphorylation by Lantha screen assay.
In data set [2] the target is RAC-alpha serine/threonine-protein kinase (Homo sapiens) (UniProt P31749). As to the kind of experiment: Inhibition of AKT at 100 uM.
A short description of data set [3]: Inhibition of cJNK phosphorylation by pepJIP1 displacement DELFIA assay.
In data set [4] the target is Furin (Homo sapiens, UniProt P09958). As to the kind of experiment: Inhibition of furin.
Data set [5] is described as follows: Inhibition of lethal factor.
The target in data set [6] is Mitogen-activated protein kinase 14 (Homo sapiens, UniProt Q16539). As to the kind of experiment: Inhibition of p38alpha.
The nature of data set [7]: Inhibition of cJNK phosphorylation in TNF-alpha-stimulated HL60 cells by Lantha screen assay. In kind it is cell-based. Particulars: HL-60.
Data set [8] in a line: Metabolic stability in rat plasma assessed as drug level remaining after 1 hr. In kind it is ADME, cell-free. Particulars: read-out: Stability. The procedure, abridged: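 Fresh rat plasma with 1 μM compound (2.5% final DMSO) at 37 °C, stopped at 0, 30 and 60 min with methanol plus internal standard, analysed by LC–MS. Percent parent remaining was taken against 0 min from peak-area ratios to internal standard. Run in duplicate with a plasma-labile positive control.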

Data set [9] deals with Liver microsomes. In words: Metabolic stability in rat liver microsomes assessed as half life. In kind it is ADME, Microsome. The procedure, abridged:
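Rat liver microsomes (1 mg/mL protein) with 4 μM compound and 2 mM NADPH in 50 mM phosphate pH 7.2, after 5 min preincubation, incubated 1 h at 37.5 °C. Aliquots taken every 15 min were quenched with methanol plus internal standard and analysed by LC–MS. Run in duplicate with 2 control compounds of known half-life.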
On the technique in general: Liver microsomes are vesicles of endoplasmic reticulum, rich in cytochrome P450 enzymes.

Furin, sequence (P09958 whole entry): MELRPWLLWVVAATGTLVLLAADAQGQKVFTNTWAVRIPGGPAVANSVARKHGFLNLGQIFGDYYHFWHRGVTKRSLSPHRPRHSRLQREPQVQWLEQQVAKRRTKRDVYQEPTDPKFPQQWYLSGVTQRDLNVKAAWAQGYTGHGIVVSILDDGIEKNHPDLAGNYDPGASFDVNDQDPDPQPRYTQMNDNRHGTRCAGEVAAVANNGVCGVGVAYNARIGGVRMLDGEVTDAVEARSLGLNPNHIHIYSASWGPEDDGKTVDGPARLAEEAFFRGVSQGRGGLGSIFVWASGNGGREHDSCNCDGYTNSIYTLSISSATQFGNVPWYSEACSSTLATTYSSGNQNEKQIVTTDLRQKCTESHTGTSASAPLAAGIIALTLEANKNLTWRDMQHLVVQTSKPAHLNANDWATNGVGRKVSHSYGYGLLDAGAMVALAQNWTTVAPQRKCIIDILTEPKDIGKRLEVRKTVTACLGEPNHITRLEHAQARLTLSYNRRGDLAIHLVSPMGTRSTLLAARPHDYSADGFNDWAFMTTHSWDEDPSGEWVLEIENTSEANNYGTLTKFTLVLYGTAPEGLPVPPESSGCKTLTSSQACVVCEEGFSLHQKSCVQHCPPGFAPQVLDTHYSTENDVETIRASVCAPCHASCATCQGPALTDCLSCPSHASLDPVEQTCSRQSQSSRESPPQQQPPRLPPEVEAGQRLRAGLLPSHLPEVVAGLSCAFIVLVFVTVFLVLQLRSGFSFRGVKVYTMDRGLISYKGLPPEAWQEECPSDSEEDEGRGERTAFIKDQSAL
RAC-alpha serine/threonine-protein kinase (Homo sapiens), sequence (P31749 whole entry): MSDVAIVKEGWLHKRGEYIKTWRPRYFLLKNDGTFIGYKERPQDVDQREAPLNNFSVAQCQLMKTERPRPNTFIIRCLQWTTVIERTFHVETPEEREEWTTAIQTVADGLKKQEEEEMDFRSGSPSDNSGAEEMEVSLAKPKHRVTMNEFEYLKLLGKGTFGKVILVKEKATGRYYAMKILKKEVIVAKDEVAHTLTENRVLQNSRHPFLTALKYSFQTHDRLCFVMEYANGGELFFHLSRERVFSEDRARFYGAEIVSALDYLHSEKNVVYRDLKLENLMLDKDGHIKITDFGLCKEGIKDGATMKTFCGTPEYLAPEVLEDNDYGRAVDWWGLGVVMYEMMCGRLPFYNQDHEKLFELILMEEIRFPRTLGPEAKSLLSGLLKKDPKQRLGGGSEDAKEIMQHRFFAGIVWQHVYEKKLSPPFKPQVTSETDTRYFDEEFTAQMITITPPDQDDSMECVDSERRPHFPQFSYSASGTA
Mitogen-activated protein kinase 14, sequence (Q16539 whole entry): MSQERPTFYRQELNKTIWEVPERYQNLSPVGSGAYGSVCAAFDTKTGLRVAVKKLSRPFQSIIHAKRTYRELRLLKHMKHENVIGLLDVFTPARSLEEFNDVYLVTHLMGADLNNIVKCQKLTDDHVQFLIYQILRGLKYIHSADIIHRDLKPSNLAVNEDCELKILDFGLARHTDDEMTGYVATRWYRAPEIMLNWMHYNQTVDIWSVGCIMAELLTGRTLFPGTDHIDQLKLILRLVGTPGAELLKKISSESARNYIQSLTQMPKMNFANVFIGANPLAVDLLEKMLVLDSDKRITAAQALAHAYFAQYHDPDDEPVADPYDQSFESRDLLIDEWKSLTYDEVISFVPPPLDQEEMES

As to `COc1ccc2sc(Sc3ncc([N+](=O)[O-])s3)nc2c1`, the IC50 (usually the concentration that gives 50% inhibition) in [1] is 1.8 µM; in data set [3], 0.1 µM; in data set [4], over 50 µM; in [5], over 100 µM; in [6], over 100 µM. Further, in data set [2], the inhibition (commonly the percentage by which the read-out fell short of the control) came to 5%.
On to `O=[N+]([O-])c1cnc(Sc2nc3cc(C(F)(F)F)ccc3[nH]2)s1`, for which the IC50 worked out at 20.2 µM in data set [1] and 0.14 µM in data set [3].
`O=[N+]([O-])c1cnc(Sc2nc3ncccc3s2)s1`: the IC50 in data set [1] was 4.2 µM; in data set [3], 0.4 µM.
As for `Cn1c(Sc2ncc([N+](=O)[O-])s2)nc2ccccc21`, the IC50 in [1] is over 50 µM; in data set [3], 1.5 µM.
On to `O=[N+]([O-])c1cnc(Sc2nc3ccccc3s2)s1`, for which the half-maximal inhibitory concentration (IC50) in data set [7] was 15 µM; in [1], 1.8 µM; in data set [3], 0.16 µM; in data set [4], over 50 µM; in data set [5], over 100 µM; in data set [6] it was over 100 µM. In data set [2], the inhibition was 2%. The remaining at 1 h in data set [8] was 80%. The t1/2 in data set [9] came out at 1.17 h.
Consider `Cn1c(Sc2nc3ccc(Cl)cc3s2)nnc1-c1ccc2ncccc2c1`, for which the IC50 in data set [1] is over 50 µM.
Take `Nc1nc(Sc2ncc([N+](=O)[O-])s2)c2nc[nH]c2n1`: the results for the IC50 in data set [1] and in [3] were 55 µM and 1 µM, respectively.
In the same order, the values of `O=[N+]([O-])c1cnc(Sc2nc3cc(Cl)ccc3o2)s1` are 27 µM and 0.11 µM.
For `Cc1ccc2[nH]c(Sc3ncc([N+](=O)[O-])s3)nc2c1`, the 50% inhibitory concentration (IC50) in data set [1] is 3.8 µM; in data set [3], 0.02 µM.
Regarding `O=[N+]([O-])c1cnc(Sc2nc3cc(S(=O)(=O)O)ccc3[nH]2)s1`, the half-maximal inhibitory concentration (IC50) in data set [1] is over 50 µM.
With `Cn1c(Sc2nc3ccc(Cl)cc3s2)nnc1-c1cccs1`, the IC50 in [1] was over 50 µM.
On to `O=[N+]([O-])c1cnc(Sc2nc3ccccc3[nH]2)s1`, for which the 50% inhibitory concentration (IC50) is 8.1 µM in data set [1] and 0.67 µM in data set [3].
In [1], `O=[N+]([O-])c1ccc(Sc2nc3ccccc3o2)c([N+](=O)[O-])c1` had a concentration for half-maximal inhibition (IC50) of over 100 µM.
Consider `Nc1ncnc2nc(Sc3ncc([N+](=O)[O-])s3)[nH]c12`, for which the half-inhibitory concentration (IC50) is 27 µM in [1] and over 1 µM in data set [3].
`CCOc1ccc2nc(Sc3ncc([N+](=O)[O-])s3)sc2c1` displayed an IC50 in data set [1] of over 50 µM.
`O=[N+]([O-])c1ccc2nc(Sc3ncc([N+](=O)[O-])s3)[nH]c2c1`: the half-inhibitory concentration (IC50) in data set [1] amounted to 6.4 µM; in data set [3], 3.2 µM.
In turn, `Cc1nnc(Sc2nc3ccc(Cl)cc3s2)n1-c1ccc2c(c1)OCCO2` showed an IC50 in [1] of over 50 µM.
For the compound `CO/N=C(\C(=O)Sc1nc2ccccc2s1)c1csc(N)n1`, the results for the IC50 in data set [1] and in data set [3] were over 50 µM and 1.7 µM, respectively.
`O=[N+]([O-])c1cnc(Sc2nc3ccc(Cl)cc3s2)s1`: the IC50 is over 50 µM in data set [1] and 0.796 µM in data set [3].
As for `O=[N+]([O-])c1cnc(Sc2nc3cc(Cl)ccc3s2)s1`, the IC50 is over 50 µM in data set [1] and over 1 µM in data set [3].
With `COc1ccc2[nH]c(Sc3ncc([N+](=O)[O-])s3)nc2c1`, the IC50 in data set [1] was determined as 4.7 µM; in data set [3], 0.13 µM.
The compound `COc1ccccc1-c1nnc(Sc2nc3ccc(Cl)cc3s2)n1-c1ccccc1` showed an IC50 in data set [1] of over 50 µM.
As to `O=C(O)c1ccc(CSc2nc3ccccc3[nH]2)cc1`, the 50% inhibitory concentration (IC50) in data set [1] is over 100 µM.
`O=[N+]([O-])c1cnc(Sc2nc3cc(Cl)c(Cl)cc3[nH]2)s1`: the 50% inhibitory concentration (IC50) is 23 µM in [1] and 1.5 µM in data set [3].
The compound `Cn1c(Sc2nc3ccc(Cl)cc3s2)nnc1-c1ccc(Cl)cc1Cl` returned an IC50 in [1] of over 50 µM.
With `Nc1ncnc2[nH]c(SCc3ccc(C(=O)O)cc3)nc12`, half-maximal inhibition in data set [1] (IC50) required 70 µM.
Consider `O=[N+]([O-])c1cnc(Sc2nc3ccccc3o2)s1`, for which the 50% inhibitory concentration (IC50) in data set [1] is 2.7 µM; in data set [3], 0.24 µM.
The like results for `Cc1ccc2nc(Sc3ncc([N+](=O)[O-])s3)oc2c1` were, in that order, over 50 µM and 0.29 µM.

The values are drawn from ChEMBL document CHEMBL1153381, “Discovery of 2-(5-nitrothiazol-2-ylthio)benzo[d]thiazoles as novel c-Jun N-terminal kinase inhibitors” (Bioorg Med Chem, 2009).
